Measurements as given in publication PMC6146057 (ACS chemical neuroscience, 2018).
Changes are numbered by the printed parent chain. Where “and” joins values, the source holds several entries; their conditions need not be identical. Equal entries are not always repeated.

Assays:
[1] = Rat brain:plasma distribution; assay type: in vivo; settings: male, Sprague-Dawley, brain and plasma, intravenous
Summary of the method: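 Dual-cannulated male Sprague–Dawley rats received a cassette IV dose of 0.2–0.25 mg/kg per compound via the jugular vein. The vehicle was about 10% ethanol, 40% PEG400 and 50% DMSO. Carotid blood and brain were collected at 0.25 h. Brains were rinsed in PBS, snap frozen and bead-homogenised, and plasma and brain were analysed by LC/MS/MS.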

[2] = target: T1, M1 (Homo sapiens, UniProt P11229); assay: Calcium mobilization assay, high expression human M1 cell line; assay type: cell-based
T1 sequence (P11229 1-460): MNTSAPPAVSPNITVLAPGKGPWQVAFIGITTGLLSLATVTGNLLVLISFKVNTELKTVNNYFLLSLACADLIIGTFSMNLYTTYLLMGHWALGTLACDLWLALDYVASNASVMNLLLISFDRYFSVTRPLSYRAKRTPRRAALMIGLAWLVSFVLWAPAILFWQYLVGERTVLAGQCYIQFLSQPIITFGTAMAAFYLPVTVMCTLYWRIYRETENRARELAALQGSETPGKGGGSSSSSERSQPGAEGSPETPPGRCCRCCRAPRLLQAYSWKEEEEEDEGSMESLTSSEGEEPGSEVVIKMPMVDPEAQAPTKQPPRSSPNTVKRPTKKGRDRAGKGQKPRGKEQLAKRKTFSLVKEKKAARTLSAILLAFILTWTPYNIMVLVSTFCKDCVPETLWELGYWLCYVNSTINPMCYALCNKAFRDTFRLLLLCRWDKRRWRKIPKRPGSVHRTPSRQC
Summary of the method: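 Muscarinic receptor-expressing CHO cells were plated at 20,000 cells/well in medium without G418 the day before. They were loaded with 1.15 μM Fluo-4 AM for 45 min at 37 °C in HBSS with 20 mM HEPES and 2.5 mM probenecid. Test compound (10-point 1:3 series, top final 30 μM) was added for 2.5 min, then EC20 ACh for 1 min. Calcium flux was fitted with a four-parameter logistic curve.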

[3] = tested on: rats; assay: Novel object recognition task; assay type: in vivo, rat
Summary of the method: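 Male Sprague–Dawley rats were habituated to the arena. They received vehicle (10% Tween 80) or test compound at 1–10 mg/kg i.p. (1 mL/kg; n = 12) 30 min before a 10 min exposure to two identical objects. After 24 h, one object was replaced by a novel one and exploration was recorded for 3 min. A blinded observer scored exploration, and the recognition index was (novel − familiar)/total exploration time.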

[4] = Cynomolgus monkey IV/PO PK study; assay type: in vivo
Summary of the method: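 Male cynomolgus monkeys (n = 3) received a single IV bolus of 1 mg/kg in ethanol:PEG400:saline (10:60:30, v/v/v) and a single oral dose of 3 mg/kg in 30% aqueous Captisol. Plasma PK parameters were calculated by noncompartmental analysis.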

[5] = target: T1, M1; assay: M1 PAM potency at increasing ACh concentration; assay type: cell-based; settings: for EC50: M1 PAM potency
[6] = tested on: rats; assay: Contextual fear conditioning, risperidone-induced deficit; assay type: in vivo, rat; settings: 10 mg/kg VU0486846 coadministered with 3 mg/kg risperidone
[7] = target: P-gp (Homo sapiens, UniProt P08183); assay: MDCK P-gp efflux and permeability; assay type: in vitro ADME
Sequence of P-gp (P08183 whole entry): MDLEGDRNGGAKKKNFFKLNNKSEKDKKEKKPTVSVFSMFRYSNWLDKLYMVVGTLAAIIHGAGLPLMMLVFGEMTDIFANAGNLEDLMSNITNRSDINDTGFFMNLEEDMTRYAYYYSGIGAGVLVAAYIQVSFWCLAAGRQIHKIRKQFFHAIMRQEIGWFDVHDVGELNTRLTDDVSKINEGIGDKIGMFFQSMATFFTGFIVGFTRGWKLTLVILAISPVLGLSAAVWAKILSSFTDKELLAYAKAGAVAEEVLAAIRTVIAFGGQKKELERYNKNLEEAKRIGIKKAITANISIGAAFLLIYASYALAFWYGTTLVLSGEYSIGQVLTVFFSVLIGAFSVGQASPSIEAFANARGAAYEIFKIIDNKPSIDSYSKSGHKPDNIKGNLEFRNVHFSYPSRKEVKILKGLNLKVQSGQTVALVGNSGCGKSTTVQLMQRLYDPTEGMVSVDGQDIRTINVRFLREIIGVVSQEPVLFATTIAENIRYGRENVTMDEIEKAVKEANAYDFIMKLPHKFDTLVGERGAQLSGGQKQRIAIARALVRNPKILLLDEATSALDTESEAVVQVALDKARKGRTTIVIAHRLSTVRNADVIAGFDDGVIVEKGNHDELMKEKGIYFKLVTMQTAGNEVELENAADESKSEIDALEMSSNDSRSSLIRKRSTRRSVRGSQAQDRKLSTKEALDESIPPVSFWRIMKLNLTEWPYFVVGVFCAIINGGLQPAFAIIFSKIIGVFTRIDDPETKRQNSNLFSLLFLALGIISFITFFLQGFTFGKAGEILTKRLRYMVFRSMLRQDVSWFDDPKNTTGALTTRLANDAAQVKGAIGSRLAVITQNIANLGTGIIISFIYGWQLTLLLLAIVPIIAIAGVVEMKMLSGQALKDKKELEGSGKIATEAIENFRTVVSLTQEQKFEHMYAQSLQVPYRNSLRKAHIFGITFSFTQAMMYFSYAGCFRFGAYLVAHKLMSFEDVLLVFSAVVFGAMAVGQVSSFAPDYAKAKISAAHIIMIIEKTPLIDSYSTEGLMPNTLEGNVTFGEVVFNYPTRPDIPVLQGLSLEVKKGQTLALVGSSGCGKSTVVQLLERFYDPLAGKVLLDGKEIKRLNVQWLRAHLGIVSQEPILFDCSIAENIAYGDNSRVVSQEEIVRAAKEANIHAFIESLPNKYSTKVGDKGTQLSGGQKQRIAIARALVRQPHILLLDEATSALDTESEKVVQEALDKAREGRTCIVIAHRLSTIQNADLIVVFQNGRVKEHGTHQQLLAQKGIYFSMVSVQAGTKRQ

[8] = Mouse plasma-brain exposure; assay type: in vivo; settings: male, C57BL/6J, brain and plasma, intraperitoneal, 100 mg/kg
Summary of the method: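 Male C57BL/6J mice aged 7–9 weeks were dosed i.p. with test compound in 10% Tween 80 (1–10 mg/mL, 10 mL/kg). Brain and trunk blood were collected at 0.25 h. Brains were washed in cold saline and frozen on dry ice. EDTA plasma was separated, and both matrices were analysed by LC/MS/MS.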

[9] = tested on: nonhuman primate (NHP); assay: Nonhuman primate adverse effect assessment; assay type: in vivo
[10] = Plasma protein binding by equilibrium dialysis, rat; assay type: in vitro ADME; settings: pH 7.4
Summary of the method: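 Plasma spiked with test article was dialysed against 25 mM phosphate buffer, pH 7.4, by equilibrium dialysis for 4 h at 37 °C with shaking. Aliquots from each chamber were matrix-matched, extracted with ice-cold acetonitrile, centrifuged and quantified by LC/MS/MS.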

[11] = target: T2, mouse M1 (Mus musculus, UniProt P12657); assay: Calcium mobilization assay, mouse M1 cell line with low expression; assay type: cell-based
T2 sequence (P12657 1-460): T1 sequence (P11229 1-460) with A5V, T254S, R320K, A337G, I413V

[12] = male, cynomolgus monkey, plasma, intravenous, 1 mg/kg
[13] = ACh concentration increased to EC70

O=C(N[C@H]1CCCC[C@@H]1O)[C@H]1CN(Cc2ccc(-n3cccn3)cc2)c2ccccc2O1 [VU0486846, (2R)-N-[(1S,2S)-2-Hydroxycyclohexyl]-4-[(4-pyrazol-1-ylphenyl)-methyl]-2,3-dihydro-1,4-benzoxazine-2-carboxamide]
Kp at 0.25 h [1]: 0.18
Kp uu at 0.25 h [1]: 0.05
EC50 ([2]; Human M1 CRC EC50, Figure 4A): 0.308 µM
EC50 ([2]; M1 PAM EC50, human M1, high expression line, EC20 ACh): 0.31 µM
EC50 ([2]; M1 PAM pEC50, human M1, high expression line, EC20 ACh): 0.295 µM
EC50 ([2]; M1 agonist activity pEC50, human M1, high expression line, compound alone): 4.07 µM and 4.27 µM
M1 PAM efficacy, % ACh Max ([2]; human M1, high expression line): 85 ± 2 % ACh Max
M1 agonist activity, % ACh Max ([2]; human M1, high expression line, compound alone): 39 ± 3 % ACh Max and 29 ± 6 % ACh Max
Effect on recognition memory ([3]; 1–10 mg/kg i.p.): dose-dependently enhanced recognition memory
minimum effective dose, novel object recognition ([3]; i.p., 30 min pretreatment, memory assessed 24 h later): 3 mg/kg
Adverse events or cholinergic side effects in PK study ([4]; cynomolgus monkey PK study): No adverse events or cholinergic side effects
half-life ([4]; male, cynomolgus monkey, plasma, 1 mg/kg): 4.2 h
Vd [4, 12]: 1 L/kg
clearance [4, 12]: 18 mL/min/kg
bioavailability ([4]; male, cynomolgus monkey, plasma, po, 3 mg/kg): 37%
M1 PAM efficacy, % ACh Max [5, 13]: 90 ± 1 % ACh Max
EC50 [5, 13]: 0.068 ± 0.011 µM
EC50 ([5]; very low level of ACh (~EC9)): 0.43 ± 0.12 µM
M1 PAM efficacy, % ACh Max ([5]; very low level of ACh (~EC9)): 84 ± 2 % ACh Max
Conditioned freezing [6]: restored conditioned freezing to vehicle-treated control levels
human P-gp substrate ([7]; MDCK): not a human P-gp substrate
Papp ([7]; human, MDCK): 30 ×10⁻⁶ cm/s
efflux ratio ([7]; human, MDCK-MDR1): 0.9
Kp at 0.25 h [8]: 0.67
Kp uu at 0.25 h [8]: 0.17
total plasma levels [9]: ~ 2 μM
Adverse effects ([9]; at achieved plasma levels): without any adverse effects
fraction unbound at 4 h [10]: 0.11
EC50 ([11]; M1 PAM EC50, mouse M1 cell line): 0.6 µM
EC50 ([11]; M1 PAM pEC50, mouse M1 cell line): 0.562 µM
M1 PAM efficacy, % ACh Max ([11]; mouse M1 cell line): 77 ± 4 % ACh Max
M1 agonism, % ACh Max ([11]; mouse M1 cell line, compound alone): 9 ± 1 % ACh Max
